Results as given in ChEMBL document CHEMBL1144551, “Enantioselective synthesis and antiviral activity of purine and pyrimidine cyclopentenyl C-nucleosides” (Bioorg Med Chem, 2007).
pEC50, pIC50: −log10 of the molar value. Activity calls are given as the source filed them. The rule behind the calls is not given here.

What was measured:
Punta Toro virus = assay: Antiviral activity against Punta Toro virus; format: functional, organism-based
West Nile virus = assay: Antiviral activity against West Nile virus; format: functional, organism-based
Hepatitis C virus = assay: Antiviral activity against hepatitis C virus; format: functional, organism-based; conditions: Hepacivirus hominis
[1] = tested on: Human immunodeficiency virus 1; assay: Antiviral activity against HIV1 LA1 in human PBM cells; format: functional, organism-based; conditions: Human immunodeficiency virus 1, LA1, PBMC
Summary of the method: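 Human peripheral blood mononuclear (PBM) cells were infected with HIV-1 strain LAI, and antiviral activity was expressed as EC50.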

CCRF-CEM = assay: Cytotoxicity against CEM cells; format: cell-based; conditions: Homo sapiens
SARS-CoV = assay: Antiviral activity against SARS coronavirus; format: functional, organism-based; conditions: Severe acute respiratory syndrome-related coronavirus
[2] = tested on: Venezuelan equine encephalitis virus; assay: Antiviral activity against Venezulean equine encephalitis virus; format: functional, organism-based
LLC-MK2 = assay: Cytotoxicity against LLC-MK2 cells; format: cell-based, Macaca mulatta; conditions: rhesus monkey
Human alphaherpesvirus 3 = assay: Antiviral activity against varicella zoster virus; format: functional, organism-based
Human alphaherpesvirus 1 = assay: Antiviral activity against HSV1; format: functional, organism-based
Dengue virus = assay: Antiviral activity against dengue virus; format: functional, organism-based
Vaccinia virus = assay: Antiviral activity against vaccinia virus; format: functional, organism-based; conditions: Orthopoxvirus vaccinia
Tacaribe virus = assay: Antiviral activity against tacaribe virus; format: functional, organism-based; conditions: Mammarenavirus tacaribeense
Human alphaherpesvirus 2 = assay: Antiviral activity against herpes simplex virus 2; format: functional, organism-based
[3] = Cytotoxicity against PBM cells; format: cell-based; conditions: Homo sapiens, PBMC
Cowpox virus = assay: Antiviral activity against Cowpox virus; format: functional, organism-based
Yellow fever virus = assay: Antiviral activity against yellow fever virus; format: functional, organism-based
Vero = assay: Cytotoxicity against Vero cells; format: cell-based; conditions: Chlorocebus sabaeus

| SMILES | pEC50 (Punta Toro virus) | pEC50 (West Nile virus) | pIC50 (West Nile virus) | Activity (Hepatitis C virus) | pEC50 [1] | EC90 [1] [µM] | pIC50 (CCRF-CEM) | Activity [2] | Activity (LLC-MK2) | Activity (Human alphaherpesvirus 3) | Activity (Human alphaherpesvirus 1) | Activity (Dengue virus) | Activity (Vaccinia virus) | Activity (Tacaribe virus) | Activity (Human alphaherpesvirus 2) | pIC50 [3] | pEC50 (Cowpox virus) | pIC50 (Cowpox virus) | Activity (Yellow fever virus) | pIC50 (Vero) | other results |
| --- | --- | --- | --- | --- | --- | --- | --- | --- | --- | --- | --- | --- | --- | --- | --- | --- | --- | --- | --- | --- | --- |
| Nc1nc(=O)c([C@@H]2C=C(CO)[C@@H](O)[C@H]2O)c[nH]1 | < 4.00 | 4.96 | < 4.00 | inactive | < 4.00 | > 100 | < 4.00 | inactive | Not Active | inactive | inactive | inactive | inactive | inactive | inactive | < 4.00 | < 4.00 | < 4.00 | inactive | < 4.00 | pIC50 (Punta Toro virus): < 4.00; pEC50 (SARS-CoV): < 4.00 |
| Cc1cn([C@H]2C[C@H](N=[N+]=[N-])[C@@H](CO)O2)c(=O)[nH]c1=O [ZIDOVUDINE] | – | – | – | – | – | – | – | – | – | – | – | – | – | – | – | < 4.00 | – | – | – | – | – |
| Nc1nc(O)c2[nH]cc([C@@H]3C=C(CO)[C@@H](O)[C@H]3O)c2n1 | 5.60 | < 4.00 | < 4.00 | inactive | < 4.00 | > 100 | < 4.00 | inactive | Not Active | inactive | inactive | inactive | inactive | inactive | inactive | < 4.00 | < 4.00 | < 4.00 | inactive | < 4.00 | pIC50 (Punta Toro virus): < 4.00; pEC50 (SARS-CoV): < 4.00 |
| Nc1ncnc2c([C@@H]3C=C(CO)[C@@H](O)[C@H]3O)c[nH]c12 | – | < 4.00 | < 4.00 | inactive | 5.70 | 43.2 | 4.97 | inactive | Not Active | inactive | inactive | inactive | inactive | inactive | inactive | 4.81 | < 4.00 | < 4.00 | inactive | < 4.00 | – |
| O=c1[nH]cc([C@@H]2C=C(CO)[C@@H](O)[C@H]2O)c(=O)[nH]1 | 4.19 | < 4.00 | < 4.00 | inactive | < 4.00 | > 100 | < 4.00 | inactive | Not Active | inactive | inactive | inactive | inactive | inactive | inactive | < 4.00 | < 4.00 | < 4.00 | inactive | < 4.00 | pIC50 (Punta Toro virus): < 4.00; pEC50 (SARS-CoV): 4.31; pIC50 (SARS-CoV): < 4.00 |
| Nc1ncnc2c1ncn2[C@@H]1C=C(CO)[C@@H](O)[C@H]1O [NEOPLANOCIN A] | – | < 4.29 | – | – | – | – | – | – | – | – | – | – | – | – | – | – | 5.08 | < 3.52 | – | – | – |
